# Reference: ChEMBL document CHEMBL1140917, “Structure-activity relationships of antitubercular nitroimidazoles. 1. Structural features associated with aerobic and anaerobic activities of 4- and 5-nitroimidazoles” (2009)
# Experiments:
# [1] = tested on: Mycobacterium tuberculosis; test: Antimycobacterial activity against wild type Mycobacterium tuberculosis H37Rv ATCC 27294 after 2 weeks; format: functional; conditions: 336 h
# Summary of the method: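 Aerobic MIC99: Mtb H37Rv grown to OD 0.5 in 7H9 broth with 0.05% Tween 80, 0.2% glycerol, ADC; diluted 1:1000. Compounds from DMSO stocks, 2-fold series giving 8 dilutions (1000 μM – 7.8 μM). 2 weeks at 37°C, growth read macroscopically; MIC99 = concentration preventing 99% growth. Three independent determinations.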
# [2] = tested on: Mycobacterium tuberculosis; test: Ratio of Kcat/Km for Mycobacterium tuberculosis F420-dependent nitroreductase by Michaelis-Menten equation; parameters: unit not given here
# Summary of the method: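 MBP-tagged Rv3547 (Ddn) expressed in E. coli (300 μM IPTG, 37 °C), amylose-affinity purified. F420H2 made enzymatically with Mtb FGD1, which was heat-inactivated (55°C, 15 min) and removed by ultrafiltration. Reactions in phosphate buffer pH 7.4, 50 μM F420, 0.6 μM enzyme, varying nitroimidazole concentrations, 25°C. Initial rates from absorbance gain at 400 nm (ε400 = 25.71 mM−1 cm−1).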
# [3] = tested on: Mycobacterium tuberculosis; test: Antimycobacterial activity against wild type Mycobacterium tuberculosis H37Rv NRP-2 stage after 3 weeks under anaerobic condition; format: functional
# Summary of the method: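 Early-log Mtb in glycerol-free Dubos broth diluted 100-fold, sealed tubes (headspace ratio 0.5), stirred 180 rpm 20 days to NRP-2 (methylene blue reference). Cells exposed to two-fold drug dilutions (1.95-500 μM) with DMSO control, anaerobically at 37°C for 7 days. Washed thrice, serially diluted, spotted on 7H11 agar; after 3 weeks at 37°C, MAC = 90% reduction in visible growth.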
SMILES,MIC [1] [µM],kcat/Km [2],MAC [3] [µM]
COc1nc([N+](=O)[O-])cn1CCOCc1ccc(OC(F)(F)F)cc1,6.25,0.03,250
O=[N+]([O-])c1cnc2n1C[C@H](O)CO2,12.5,0.003,125
O=[N+]([O-])c1cn2c(n1)OC[C@@H](OCc1ccc(OC(F)(F)F)cc1)C2 [PRETOMANID],0.8,0.145,8
O=[N+]([O-])c1cn2c(n1)CC[C@@H](OCc1ccc(OC(F)(F)F)cc1)C2,25,0.0235,250
O=[N+]([O-])c1cn2c(n1)OC[C@@H](O)C2,> 100,0.005,250
Cc1nc([N+](=O)[O-])cn1CCOCc1ccc(OC(F)(F)F)cc1,> 145,,>500
CO[C@@H]1COc2nc([N+](=O)[O-])cn2C1,> 125,0.0079,250
O=[N+]([O-])c1cnc2n1C[C@H](OCc1ccc(OC(F)(F)F)cc1)CO2,4,0.0817,31.25
FC(F)(F)Oc1ccc(CO[C@@H]2COc3nccn3C2)cc1,> 160,,>500
O=[N+]([O-])c1cnc2n1C[C@@H](O)CC2,> 100,,>100
COc1ncc([N+](=O)[O-])n1CCO,> 100,,>500
O=[N+]([O-])c1cn2c(n1)C=C[C@@H](OCc1ccc(OC(F)(F)F)cc1)C2,25,0.0476,62.5
Cc1nc([N+](=O)[O-])cn1CCO,> 300,,>500
Cc1ncc([N+](=O)[O-])n1CCO [METRONIDAZOLE],> 300,,62.5
Cc1ncc([N+](=O)[O-])n1CCOCc1ccc(OC(F)(F)F)cc1,> 145,0.005,250
O=[N+]([O-])c1cnc2n1C[C@H](O)CC2,> 100,,>500
